# Rows were chosen to be rich in hits. Some 2.9% of all compounds tested hit in one or more screens of this group.
# SUMO Mot1 rescue = SUMOylation pathway inhibition by Mot1-301 growth rescue; growth rescue, % at 18.8 µM; S. cerevisiae Mot1-301 growth rescue, ATP luminescence, 38.5C; percent above DMSO median, 100 means doubled; hit rate 1% among 320,000;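 active means every valid replicate shows activation above 250% relative to neutral control wells; inactive means the rest, any valid replicate at or below 250%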;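 further: OY570 slx delta 5 strain wells were the positive control but not used for scaling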
# FID counter = counter-screen for HCV NS3 helicase inhibitors: DNA intercalator displacement | inhibition, % at 7.9 µM | hit rate 0.17% among 290,000 | AID 1845 | DNA fluorescent intercalator displacement, fluorescence; in the data active means inhibition above about 37%;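 further: 0% = vehicle and 100% = reference compound; higher means more ethidium bromide displaced from hairpin DNA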
# IMP-1 inh = blocks Pseudomonas aeruginosa IMP-1 metallo-beta-lactamase. inhibition, % at 5.6 µM. purified IMP-1, nitrocefin hydrolysis, epi-absorbance fluorescence. hit rate 0.45% among 290,000;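 active means inhibition above the mean plus 3 SD of all compounds in the same screening run, cut at about 4.5% in these data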;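 further: 0% = IMP-1 with DMSO and 100% = DMSO wells lacking enzyme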
#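 System – purified recombinant IMP-1 beta-lactamase · Input – IMP-1 dispensed at 0.2 nM · Timing – 15 min preincubation plus 25 min reaction at 25 °C · Signal – Epi-absorbance fluorescence, 480 nm excitation, 530 nm emission · Measure – percent IMP-1 inhibition derived from blank-referenced optical density · Controls – Enzyme-plus-DMSO low control, enzyme-free DMSO high control · Replication – singlicate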
# VIM-2 inhibitor = blocks Pseudomonas aeruginosa VIM-2 metallo-beta-lactamase; purified VIM-2, nitrocefin hydrolysis, epi-absorbance fluorescence; inhibition, % at 5.6 µM; hit rate 0.89% among 290,000; AID 1527;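 active means inhibition above the mean of all tested compounds plus 3 SD, cutoff set per screening run, cut at about 7.5% in these data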;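 further: red hydrolysis product quenches plate fluorescence so inhibitors raise well fluorescence; 0% = enzyme with DMSO and 100% = DMSO without enzyme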
# NALP1 inh = blocks the NALP1 inflammasome reconstituted in yeast. hit rate 0.61% among 280,000. S. cerevisiae NALP1/ASC/caspase-1 growth, X-gal OD620, 72 h. inhibition, % at 10 µM; in the data active means inhibition mostly above about 24%, no sharp cut-off; inactive means mostly below about 32%
# UBC9 SUMO inh = blocks human SUMOylation mediated by UBC9; inhibition, % at 35 µM; HTRF SUMOylation assay, SAE1/SAE2 + UBC9, in vitro; hit rate 0.36% among 290,000; AID 2006; in the data active means inhibition above about 50%, passing the limit was not always enough
# Target sequence (P63279 whole entry, looked up): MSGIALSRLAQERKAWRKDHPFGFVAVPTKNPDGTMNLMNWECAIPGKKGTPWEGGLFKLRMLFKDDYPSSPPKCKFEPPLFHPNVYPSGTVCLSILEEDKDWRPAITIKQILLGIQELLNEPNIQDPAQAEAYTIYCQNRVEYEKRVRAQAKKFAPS
# Yeast Mot1 SUMO = SUMO pathway inhibitors in yeast Mot1-301 growth; shares compounds with SUMO Mot1 rescue; S. cerevisiae Mot1-301 galactose growth, ATP luminescence, 24 h; -100 = growth of slx-deleted rescue strain; growth activity, percent, % at 42 µM; 2,300 tested, under 10 active; AID 493004;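 active means Signal drops as the depositor expects, and the fitted half-maximal dose is no more than ten times the top valid tested dose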;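 further: more negative values mean stronger growth rescue toward the control strain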
# Starred values were filed as active, the others as inactive; nt = no result shown.
SMILES,SUMO Mot1 rescue,FID counter,IMP-1 inh,VIM-2 inhibitor,NALP1 inh,UBC9 SUMO inh,Yeast Mot1 SUMO
Oc1cccc2nc3ccccc3nc12,-8.6,4.9,-4.7,-2.0,9.2,-0.6,nt
CCOc1c(P(=S)(N(C)C)N(C)C)c(C)nn1-c1ccccc1,890.6*,-16.8,-3.2,-2.0,34.1,-3.5,-0.3
Cc1cc(OCC(=O)N2C[C@H]3C[C@@H](C2)c2cccc(=O)n2C3)c2c(C)c(C)c(=O)oc2c1,-16.2,-16.5,-1.2,1.0,0.9,22.3,nt
CCC(=O)N1CC(=O)Nc2ccc(F)cc2C1c1ccccc1 (centres undefined),121.9,-4.0,0.0,1.0,0.1,23.9,nt
C=C(C)CSc1nnc([C@@H](N)Cc2ccccc2)o1,-0.8,2.8,-0.6,0.7,9.5,2.9,nt
COc1ccc2c(c1)[C@@]13CCC=C[C@H]1[C@@H](C2)NCC3,455.3*,nt,nt,nt,nt,nt,0.0
OC1(c2ccc(F)cc2)CC2CCC(C1)N2Cc1nnnn1C1CCCCC1 (centres undefined),674.1*,-24.9,-3.4,-2.4,-5.7,-19.2,0.6
OCCN1C2CCC1CC(O)(c1ccc(F)cc1)C2 (centres undefined),-10.9,-1.5,-4.0,0.1,7.2,-11.7,nt
C[N+](C)(C)CC(=O)Nc1ccc(Cl)cc1C(=O)c1ccccc1,415.4*,3.7,-3.8,-2.5,5.8,-13.3,-0.4
CN(C)C1(c2nnnn2-c2ccc(Cl)cc2)CCCCC1,737.0*,-4.4,-6.1,1.4,-19.4,9.2,0.4
CCC1C(c2ccccc2)NC(c2ccccc2)CC1(O)c1ccc(F)cc1 (centres undefined),683.1*,4.2,-3.3,-2.1,3.3,2.2,0.3
CN(C)CCCNCC(=O)Nc1ccc(Cl)cc1C(=O)c1ccccc1,5.1,15.1,-0.5,0.4,1.9,-19.0,nt
CCOC(C(=O)OCCCN(CC)CC)(c1ccccc1)c1ccccc1,509.7*,24.6,-2.5,-2.5,16.5,11.5,-0.6
CN(C)C(CNC(=O)Cc1c(Cl)cccc1Cl)c1ccccc1 (centres undefined),223.1,8.7,-0.3,2.0,24.0,-6.5,nt
O=c1[nH]c(=O)n(Cc2ccccc2Cl)c(O)c1C=Nc1ccc(F)cc1,-0.4,3.4,0.6,-0.2,1.9,11.6,nt
COc1ccc(CN2CCN(C(=O)Cc3ccccc3)CC2)cc1Br,-20.9,-15.1,0.7,-1.4,1.8,7.6,nt
CCN(CC)CCCOC(=O)C(OC(C)C)(c1ccccc1)c1ccccc1,19.0,32.4,-2.3,-0.5,10.3,5.7,nt
